The source made the active and inactive calls. The rule behind the calls is not given here.

In series [1] the test system is Raji. Description: Inhibition of TPA-induced EBV early antigen activation in human Raji cells at 1000 molar ratio after 48 hrs relative to TPA by indirect immunofluorescence technique. Type of series: cell-based. Also on record: scale not given: the % may be the effect or the level left. To be noted: human gammaherpesvirus 4.
The test system of series [2] is Raji. The series is described as follows: Inhibition of TPA-induced EBV early antigen activation in human Raji cells at 500 molar ratio after 48 hrs relative to TPA by indirect immunofluorescence technique. Type of series: cell-based. Also on record: scale not given: the % may be the effect or the level left. To be noted: human gammaherpesvirus 4.
The subject of series [3] is Raji. The series is described as follows: Inhibition of TPA-induced EBV early antigen activation in human Raji cells at 100 molar ratio after 48 hrs relative to TPA by indirect immunofluorescence technique. Type of series: cell-based. Details: scale not given: the % may be the effect or the level left. To be noted: human gammaherpesvirus 4.
The subject of series [4] is Raji. Description: Inhibition of TPA-induced EBV early antigen activation in human Raji cells at 10 molar ratio after 48 hrs relative to TPA by indirect immunofluorescence technique. To be noted: human gammaherpesvirus 4. Type of series: cell-based. Also on record: scale not given: the % may be the effect or the level left.
In series [5] the test system is Raji. The series is described as follows: Cytotoxicity against human Raji cells carrying EBV genome by trypan blue staining method. Type of series: cell-based. Details: concentration or dose not given beside the values. The method in brief: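 Raji cells grown in RPMI-1640 with 10% FBS and exposed for 48 h at 37 °C to n-butyric acid (4 mmol), TPA (32 pmol) and test compound in DMSO. Viability of treated cells was read by Trypan Blue staining.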

Series [6] deals with Mus musculus. The series is described as follows: Inhibition of DMBA-induced/TPA-promoted carcinogenesis in ICR mouse assessed as reduction in number of skin papillomas per mouse at 85 nmol administered 1 hr before TPA treatment measured after 20 weeks. Type of series: functional, organism-based. The method in brief: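 Female SPF ICR mice, 6 weeks old, 15 per group, with shaved backs. Initiation was a single topical dose of DMBA (100 µg, 390 nmol) in 0.1 mL acetone. From one week later, TPA (1 µg, 1.7 nmol) in acetone was applied twice weekly. Compound (85 nmol in 0.1 mL acetone) was applied topically 1 h before each TPA dose. Papillomas per mouse were recorded weekly for 20 weeks.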

The subject of series [7] is Mus musculus. Description: Inhibition of DMBA-induced/TPA-promoted carcinogenesis in ICR mouse assessed as reduction of papilloma-bearing mice at 85 nmol administered 1 hr before TPA treatment measured after 10 weeks.
Series [8] relates to Mus musculus. Description: Inhibition of DMBA-induced/TPA-promoted carcinogenesis in ICR mouse assessed as reduction of papilloma-bearing mice at 85 nmol administered 1 hr before TPA treatment measured after 15 weeks.
For series [9], the system named is Mus musculus. The series is described as follows: Inhibition of DMBA-induced/TPA-promoted carcinogenesis in ICR mouse assessed as reduction of papilloma-bearing mice at 85 nmol administered 1 hr before TPA treatment measured after 20 weeks.

Consider `CC(=O)O[C@H]1[C@H](OC(=O)c2ccccc2)[C@@]2(C)[C@@H](OC(=O)/C=C/c3ccccc3)C[C@@H]3[C@@H](OC(C)=O)[C@]2(OC3(C)C)[C@@](C)(O)[C@H]1OC(C)=O`, for which the Activity in the series on Raji [1] turned out to be 8.9%; in the series on Raji [2], 39.6%; in the series with Raji [3], 87.4%; with Raji [4] it was 100%; with Raji [5], 60%.
In the same order, the values of `CC(=O)O[C@H]1[C@H](OC(=O)c2ccccc2)[C@@]2(C)[C@@H](OC(=O)c3ccccc3)C[C@@H]3[C@@H](OC(=O)c4ccccc4)[C@]2(OC3(C)C)[C@@](C)(O)[C@H]1O` are 13.7%, 54.2%, 87.1%, 100% and 60%.
Take `CC(=O)O[C@H]1[C@H](OC(=O)c2ccccc2)[C@@]2(C)[C@@H](OC(=O)c3ccccc3)C[C@@H]3[C@@H](OC(C)=O)[C@]2(OC3(C)C)[C@@](C)(O)[C@H]1O` [2BETA,3BETA,4BETA,TRIHYDROXYCELARBICO]: the Activity was 0% in the series on Raji [1]; 33.2% with Raji [2]; 77.5% with Raji [3]; 98.6% in the series with Raji [4]; 60% with Raji [5]. For the same molecule, the outcome with Mus musculus [6] was Active. Besides, the Papilloma-bearing mice % in the series with Mus musculus [7] is 20%; in the series with Mus musculus [8], 53.3%; with Mus musculus [9], 90%.
On to `CC(=O)O[C@H]1[C@H](OC(=O)c2ccccc2)[C@@]2(C)[C@@H](OC(=O)/C=C/c3ccccc3)C[C@@H]3[C@@H](O)[C@]2(OC3(C)C)[C@@](C)(O)[C@H]1O`, for which the Activity is 5.3% with Raji [1]; 35.2% in the series with Raji [2]; 85.2% with Raji [3]; 100% in the series with Raji [4]; 60% with Raji [5].
In the same order, the values of `CC(=O)O[C@H]1[C@H](OC(=O)c2ccccc2)[C@@]2(C)[C@@H](OC(=O)/C=C/c3ccccc3)C[C@@H]3[C@@H](O)[C@]2(OC3(C)C)[C@@](C)(O)[C@H]1OC(C)=O` are 10.1%, 51.3%, 85.2%, 100% and 60%.
For `CC(=O)O[C@H]1[C@H](OC(=O)c2ccccc2)[C@@]2(C)[C@@H](OC(=O)/C=C/c3ccccc3)C[C@@H]3C[C@]2(OC3(C)C)[C@@](C)(O)[C@H]1O`, in that order: 10.9%, 52%, 86.2%, 100% and 60%.
In the same order, the values of `CC(=O)O[C@H]1[C@H](OC(=O)c2ccccc2)[C@@]2(C)[C@@H](OC(=O)/C=C/c3ccccc3)C[C@@H]3[C@@H](OC(C)=O)[C@]2(OC3(C)C)[C@@](C)(O)[C@H]1O` are 9.3%, 50.1%, 84.3%, 100% and 60%.
For `CC1=C(/C=C/C(C)=C/C=C/C(C)=C/C=C/C=C(C)/C=C/C=C(C)/C=C/C2=C(C)CCCC2(C)C)C(C)(C)CCC1` [BETA CAROTENE], the Activity in the series on Raji [1] was 8.6%; in the series on Raji [2] it was 33.3%; with Raji [4], 100%; with Raji [5], 70%.
As for `CC(=O)O[C@H]1[C@H](OC(=O)c2ccccc2)[C@@]2(C)[C@@H](OC(=O)/C=C/c3ccccc3)C[C@@H]3C[C@]2(OC3(C)C)[C@@](C)(O)[C@H]1OC(C)=O`, the Activity in the series on Raji [1] is 11.8%; with Raji [2], 53.2%; with Raji [3] it was 86.3%; with Raji [4] it was 100%; with Raji [5], 60%.
`CC(=O)O[C@H]1[C@H](OC(=O)c2ccccc2)[C@@]2(C)[C@@H](OC(=O)c3ccccc3)C[C@@H]3[C@@H](OC(C)=O)[C@]2(OC3(C)C)[C@@](C)(O)[C@H]1OC(=O)c1cccnc1`: the Activity in the series with Raji [1] worked out at 7.5%; in the series on Raji [2], 36.6%; with Raji [3], 87.6%; with Raji [4], 100%; with Raji [5] it was 60%.

For the origin of these results see ChEMBL document CHEMBL1154978, “Sesquiterpenes from Maytenus jelskii as potential cancer chemopreventive agents” (J Nat Prod, 2010).
